# Data published in article PMC2955813 (Cancer prevention research (Philadelphia, Pa.), 2010).
# Columns and labels:
# [1] = system: HT-29, SW480, and HCT116 human colon cancer cell lines; assay: Cell Titer Glo growth assay, colon tumor cell lines; type: cell-based; conditions: for effect on colon tumor cell growth: PDE isozyme specific inhibitors; for IC50: Homo sapiens, 72 h, read-out: growth inhibition IC50, range over cell lines; for HT-29 growth inhibition: NSAID panel
# [2] = system: cGMP hydrolysis in HT-29 cell lysate; assay: IMAP fluorescence polarization PDE assay, cGMP hydrolysis in HT-29 lysate; type: biochemical, human; conditions: HT-29 cell lysates; concentration not given
# How it was run: (§1)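 HT-29 or FHC cells were lysed in ice-cold 20 mM Tris-acetate, 5 mM Mg acetate, 1 mM EGTA, 0.8% Triton X-100, 50 mM NaF, protease inhibitors, pH 7.4. Lysates were cleared at 10,000g, 10 min, 4°C, and protein measured by BCA. PDE activity was read by IMAP fluorescence polarization, with Fl-cAMP and TAMRA-cGMP as substrates so cAMP and cGMP hydrolysis were measured together.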
# [3] = system: intracellular cGMP levels in colon tumor cells; conditions: cited from earlier work
# [4] = system: cGMP PDE in HT-29 human colon tumor cell lysates; assay: cGMP PDE scintillation proximity assay in HT-29 lysate; type: biochemical; conditions: HT-29 cell lysates; for IC50: read-out: IC50 cGMP PDE, scintillation proximity assay; for effect on cGMP PDE activity: NSAID panel
# How it was run: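 The reaction was stopped with scintillation proximity beads that bind the labeled product, then counted.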
# [5] = system: cGMP PDE activity in lysates from HT-29 tumors established in athymic mice; assay: cGMP PDE in HT-29 tumor homogenates versus normal rat colonic mucosa; type: biochemical, human; conditions: HT-29 tumor lysate vs normal rat colonic mucosa lysate
# [6] = system: cAMP hydrolysis in HT-29 cell lysate; assay: IMAP fluorescence polarization PDE assay, cAMP hydrolysis in HT-29 lysate; type: biochemical, human
# [7] = system: cyclinD1 and survivin expression in SW480 cells; assay: Western blot of cyclin D1 and survivin; type: cell-based, human; conditions: time-dependent
# How it was run: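 SW480 lysate (ice-cold Tris-acetate/Triton X-100/NaF buffer, pH 7.4, cleared at 10,000g, 4°C) was loaded at 30 μg protein per lane. Proteins were separated by 12% SDS-PAGE and transferred to nitrocellulose, blocked with 5% BSA in TBS/0.05% Tween-20, and probed for cyclin D1 and survivin, with β-actin as loading control.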
# [8] = system: Tcf/Lef-mediated transcription in HT-29, HCT-116, and SW480 colon cancer cells; assay: TOPFlash luciferase reporter assay; type: cell-based, human; conditions: HT-29, HCT-116, SW480, 24 hours
# How it was run: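 Cells were transiently co-transfected with the TOPFlash luciferase construct and a β-galactosidase expression vector, then treated for 24 h. After lysis, luciferase and β-galactosidase activities were measured, and luciferase was normalized to β-galactosidase.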
# [9] = system: HT-29 cells; assay: 3H-thymidine incorporation proliferation assay; type: cell-based, human; conditions: read-out: IC50 Proliferation, 72 hours, tritiated thymidine assay
# How it was run: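 HT-29 cells (>95% viable by trypan blue) were treated for 72 h in total. 1 μCi ³H-thymidine was added at 56 h and incubation continued 16 h at 37°C. DNA was harvested onto filters and uptake counted by scintillation.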
# [10] = system: cGMP PDE in FHC lysates; assay: IMAP fluorescence polarization PDE assay, cGMP hydrolysis in FHC lysate; type: biochemical, human; conditions: FHC lysate compared with HT-29 lysate
# How it was run: as §1
# [11] = system: recombinant PDE3; assay: Recombinant PDE3 inhibition; type: biochemical; conditions: recombinant isozyme, cAMP as substrate; data not shown
# [12] = Plasma levels of sulindac and metabolites; type: in vivo; conditions: for concentration at 6 h: mouse, plasma, po, 50 mg/kg
# [13] = biological target: recombinant PDE2 (Homo sapiens, UniProt O00408); assay: Recombinant PDE2 inhibition; type: biochemical; conditions: recombinant isozyme, cAMP as substrate; data not shown
# Sequence of recombinant PDE2 (O00408 whole entry): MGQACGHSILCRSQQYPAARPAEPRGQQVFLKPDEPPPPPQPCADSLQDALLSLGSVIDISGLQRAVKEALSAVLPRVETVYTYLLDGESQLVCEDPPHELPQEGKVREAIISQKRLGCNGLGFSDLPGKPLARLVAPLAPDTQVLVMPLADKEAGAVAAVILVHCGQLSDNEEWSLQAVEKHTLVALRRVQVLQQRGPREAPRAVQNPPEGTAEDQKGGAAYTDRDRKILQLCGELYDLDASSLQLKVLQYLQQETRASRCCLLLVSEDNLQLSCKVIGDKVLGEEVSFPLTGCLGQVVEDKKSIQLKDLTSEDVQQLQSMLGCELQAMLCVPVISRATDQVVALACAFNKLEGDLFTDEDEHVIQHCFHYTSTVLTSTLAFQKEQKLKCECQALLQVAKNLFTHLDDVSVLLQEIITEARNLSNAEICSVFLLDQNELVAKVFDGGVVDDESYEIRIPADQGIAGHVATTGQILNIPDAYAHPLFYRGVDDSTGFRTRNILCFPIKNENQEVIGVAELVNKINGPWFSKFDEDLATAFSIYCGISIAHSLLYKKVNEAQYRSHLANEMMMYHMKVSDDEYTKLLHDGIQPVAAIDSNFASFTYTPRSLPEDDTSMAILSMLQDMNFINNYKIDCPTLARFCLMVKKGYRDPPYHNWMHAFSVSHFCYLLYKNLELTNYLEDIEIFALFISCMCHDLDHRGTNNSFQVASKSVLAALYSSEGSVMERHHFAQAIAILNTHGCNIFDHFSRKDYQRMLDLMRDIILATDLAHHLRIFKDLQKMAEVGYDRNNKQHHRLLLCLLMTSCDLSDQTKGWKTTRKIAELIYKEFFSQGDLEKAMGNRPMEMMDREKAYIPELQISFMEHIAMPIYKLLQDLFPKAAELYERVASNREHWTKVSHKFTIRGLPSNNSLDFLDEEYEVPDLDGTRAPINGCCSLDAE
# [14] = biological target: T1, Purified ovine COX-2 (Ovis aries, UniProt P79208); assay: COX-2 inhibition, purified enzyme; type: biochemical; conditions: read-out: IC50 COX-2
# T1 sequence (P79208 17-603): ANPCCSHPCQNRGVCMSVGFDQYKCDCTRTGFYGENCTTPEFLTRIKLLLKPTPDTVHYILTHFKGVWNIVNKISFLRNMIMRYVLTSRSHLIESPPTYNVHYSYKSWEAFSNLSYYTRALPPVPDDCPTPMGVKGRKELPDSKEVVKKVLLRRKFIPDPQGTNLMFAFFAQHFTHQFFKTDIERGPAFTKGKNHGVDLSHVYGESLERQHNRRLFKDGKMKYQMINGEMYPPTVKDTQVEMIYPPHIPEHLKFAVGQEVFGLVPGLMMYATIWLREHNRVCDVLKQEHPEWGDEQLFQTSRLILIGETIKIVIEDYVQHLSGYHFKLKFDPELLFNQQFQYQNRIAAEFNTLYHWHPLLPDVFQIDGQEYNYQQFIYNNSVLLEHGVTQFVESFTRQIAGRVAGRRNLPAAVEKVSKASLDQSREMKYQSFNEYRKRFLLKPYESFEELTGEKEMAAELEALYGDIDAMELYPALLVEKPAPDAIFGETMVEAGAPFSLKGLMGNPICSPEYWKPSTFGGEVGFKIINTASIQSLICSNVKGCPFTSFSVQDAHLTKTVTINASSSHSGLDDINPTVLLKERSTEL
# [15] = biological target: T2, Purified ovine COX-1 (Ovis aries, UniProt P05979); assay: COX-1 inhibition, purified enzyme; type: biochemical; conditions: read-out: IC50 COX-1
# T2 sequence (P05979 25-600): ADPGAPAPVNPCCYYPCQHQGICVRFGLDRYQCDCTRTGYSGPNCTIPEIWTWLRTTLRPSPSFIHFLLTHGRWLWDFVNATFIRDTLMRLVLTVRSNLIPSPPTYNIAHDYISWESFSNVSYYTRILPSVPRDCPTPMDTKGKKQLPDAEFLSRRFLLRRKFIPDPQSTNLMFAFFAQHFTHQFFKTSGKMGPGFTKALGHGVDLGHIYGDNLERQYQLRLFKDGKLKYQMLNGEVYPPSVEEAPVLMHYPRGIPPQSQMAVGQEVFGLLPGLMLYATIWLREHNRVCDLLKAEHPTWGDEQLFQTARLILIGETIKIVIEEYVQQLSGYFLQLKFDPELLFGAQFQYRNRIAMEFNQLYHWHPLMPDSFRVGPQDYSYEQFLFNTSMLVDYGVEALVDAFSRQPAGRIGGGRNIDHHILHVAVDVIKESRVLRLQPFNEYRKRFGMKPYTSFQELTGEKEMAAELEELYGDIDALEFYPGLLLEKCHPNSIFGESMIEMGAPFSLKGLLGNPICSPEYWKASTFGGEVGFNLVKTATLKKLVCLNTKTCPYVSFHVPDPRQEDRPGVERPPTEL
# [16] = system: human HT-29 colon tumor xenograft; assay: HT-29 colon tumor xenograft efficacy; type: in vivo, male NCr-nu/nu athymic mice; conditions: 50 mg/kg once daily oral gavage
# How it was run: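 Male NCr-nu/nu mice, 5–6 weeks old, were implanted subcutaneously with HT-29 tumor fragments; 10 mice per group, vehicle-treated control. Dosing started at tumor size 75–200 mg: 50 mg/kg oral gavage once daily for 40 days, as a suspension in 0.5% CMC, 0.25% Tween 80 in water. Tumor dimensions and body weight were measured twice weekly; mortality checked daily.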
# [17] = Tolerance study; type: in vivo; conditions: daily oral gavage for 20 days; no deaths or significant weight loss
smiles,measurement,setting,value
CCCCCC[C@@H]([C@@H](C)O)n1cnc2c(N)ncnc21 (racemic) [EHNA],effect on colon tumor cell growth,"[1]; HT-29, SW480, HCT116",only MY5445 was found to inhibit colon tumor cell growth
same,inhibition of cGMP PDE activity in HT-29 lysate,[2],less than 12%
O=C(O)C1CCN(c2nc(NCc3ccc4c(c3)OCO4)c3cc(Cl)ccc3n2)CC1 [E4021],increase in intracellular cGMP levels,[3],unable to induce a significant increase
"COc1ccc2c(c1)c(CC(=O)O)c(C)n2C(=O)c1ccc(Cl)cc1 [Indomethacin, indomethacin]",IC50,[4],24 µM
"Clc1cccc(Nc2nnc(-c3ccccc3)c3ccccc23)c1 [MY5445, 1-(3-chloroanilino)-4-phenylphthalazine]",IC50,[1],8 to 18 µM
same,fold greater potency for tumor cGMP PDE compared to normal tissue,[5],more than 10 fold
same,effect on cAMP hydrolysis,[6],without substantially affecting cAMP hydrolysis
same,expression of cyclinD1 and survivin,[7],significant reduction
same,Tcf/Lef-mediated transcription,[8],significant reduction
"CS(=O)(=O)c1ccc(C2=C(c3ccccc3)C(=O)OC2)cc1 [Rofecoxib, rofecoxib]",IC50,[4],> 300 µM
"CSc1ccc(/C=C2/C(C)=C(CC(=O)O)c3cc(F)ccc32)cc1 [Sulindac sulfide, sulindac sulfide]",IC50,[1],73 to 85 µM
same,IC50,[4],19.7 µM
same,IC50,[9],33.9 µM
same,effect on cAMP hydrolysis,[6],appreciably higher concentrations were necessary
same,cGMP PDE inhibition in FHC lysate,[10],reduced sensitivity
same,expression of cyclinD1 and survivin,[7],significant reduction
same,cAMP hydrolysis by PDE3,[11],did not significantly inhibit
same,concentration at 6 h,[12],36.7 ± 10.2 µM
same,cAMP hydrolysis by PDE2,[13],did not significantly inhibit
same,Tcf/Lef-mediated transcription,[8],significant reduction
"CC1=C(CC(=O)O)c2cc(F)ccc2/C1=C\c1ccc(S(C)(=O)=O)cc1 [Sulindac sulfone, sulindac sulfone]",IC50,[4],95.9 µM
same,concentration at 6 h,[12],8.9 ± 1.2 µM
"CC1=C(CC(=O)O)c2cc(F)ccc2/C1=C\c1ccc([S+](C)[O-])cc1 (stereo not shown) [Sulindac sulfoxide, sulindac]",IC50,[4],120 µM
same,IC50,[9],224 µM
same,IC50,[14],> 300 µM
same,IC50,[15],> 300 µM
same,reduction of tumor growth,"[16]; end of treatment, vs vehicle",approximately 55%
same,effect on body weight,[16]; not shown,without affecting body weight
same,maximum tolerated dosage,[17],approximately 50 mg/kg
same,plasma level,[12]; 6 hours following a single oral dose of sulindac at 50 mg/kg,23.1 ± 5.5 µM
CC(=O)Oc1ccccc1C(=O)O [aspirin],HT-29 growth inhibition,[1],low potency
same,effect on cGMP PDE activity,[4],did not affect cGMP PDE activity
Cc1ccc(-c2cc(C(F)(F)F)nn2-c2ccc(S(N)(=O)=O)cc2)cc1 [celecoxib],HT-29 growth inhibition,[1],did inhibit tumor cell growth
same,effect on cGMP PDE activity,[4],inhibited cGMP PDE
C=C[C@@]1(C)CC(=O)[C@]2(O)[C@@]3(C)[C@@H](O)CCC(C)(C)[C@@H]3[C@H](O)[C@H](OC(C)=O)[C@@]2(C)O1 [forskolin],effect on growth,"[1]; HT-29, SW480, HCT116, 72 hours, concentrations up to 100 μM",did not significantly affect growth
Cc1[nH]c(=O)c(C#N)cc1-c1ccncc1 [milrinone],effect on colon tumor cell growth,"[1]; HT-29, SW480, HCT116",only MY5445 was found to inhibit colon tumor cell growth
same,inhibition of cGMP PDE activity in HT-29 lysate,[2],31%
CCCCC1C(=O)N(c2ccccc2)N(c2ccccc2)C1=O [phenylbutazone],HT-29 growth inhibition,[1],low potency
same,effect on cGMP PDE activity,[4],did not affect cGMP PDE activity
CN1C(C(=O)Nc2ccccn2)=C(O)c2ccccc2S1(=O)=O [piroxicam],HT-29 growth inhibition,[1],low potency
same,effect on cGMP PDE activity,[4],did not affect cGMP PDE activity
COc1ccc(C2CNC(=O)C2)cc1OC1CCCC1 (stereo not shown) [rolipram],effect on colon tumor cell growth,"[1]; HT-29, SW480, HCT116",only MY5445 was found to inhibit colon tumor cell growth
CCCc1nn(C)c2c(=O)[nH]c(-c3cc(S(=O)(=O)N4CCN(C)CC4)ccc3OCC)nc12 [sildenafil],effect on colon tumor cell growth,"[1]; HT-29, SW480, HCT116",did not affect colon tumor cell growth
same,inhibition of cGMP PDE activity in HT-29 lysate,[2],42%
CN1CC(=O)N2[C@H](c3ccc4c(c3)OCO4)c3[nH]c4ccccc4c3C[C@@H]2C1=O [tadalafil],effect on colon tumor cell growth,"[1]; HT-29, SW480, HCT116",did not affect colon tumor cell growth
CCOC(=O)C1=C[C@]2(CC)CCCN3CCc4c(n1c1ccccc41)[C@@H]32 [vinpocetine],effect on colon tumor cell growth,"[1]; HT-29, SW480, HCT116",only MY5445 was found to inhibit colon tumor cell growth
